In ChEMBL document CHEMBL1145899, “Estrogenic potential of 2-alkyl-4-(thio)chromenone 6-O-sulfamates: potent inhibitors of human steroid sulfatase” (J Med Chem, 2003) one finds Stimulation, ED50 and IC50 data, which are given here for 20 molecules.

Assay [1] has as its system MCF7. As to the kind of experiment: Stimulation of MCF-7 cell proliferation at 10 nM. In kind it is functional, Homo sapiens. Put shortly:
(§1)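 MCF-7 cells hormone-depleted 10 days, then seeded at 20 000 cells/cm² in phenol red-free RPMI with 2.5% charcoal-stripped FCS and held 5 days. Compound (ethanol/DMSO, ≤0.1% solvent) added day 5, refreshed day 8; sulforhodamine counts days 5 and 10; triplicate wells. % stimulation = (growth vs solvent controls ×100) − 100.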

Assay [2] concerns the target Estrogen receptor beta (Homo sapiens) (UniProt Q92731).
In assay [3] the test system is MCF7. As to the kind of experiment: Stimulation of MCF-7 cell proliferation at 1000 nM. The format is functional, Homo sapiens. The gist of the method: as §1
The test system of assay [4] is MCF7. As to the kind of experiment: Stimulation of MCF-7 cell proliferation at 100 nM. In kind it is functional, Homo sapiens. The gist of the method:
as §1

Assay [5] addresses T1, Estrogen receptor (Homo sapiens) (UniProt P03372).
T1 sequence (whole entry): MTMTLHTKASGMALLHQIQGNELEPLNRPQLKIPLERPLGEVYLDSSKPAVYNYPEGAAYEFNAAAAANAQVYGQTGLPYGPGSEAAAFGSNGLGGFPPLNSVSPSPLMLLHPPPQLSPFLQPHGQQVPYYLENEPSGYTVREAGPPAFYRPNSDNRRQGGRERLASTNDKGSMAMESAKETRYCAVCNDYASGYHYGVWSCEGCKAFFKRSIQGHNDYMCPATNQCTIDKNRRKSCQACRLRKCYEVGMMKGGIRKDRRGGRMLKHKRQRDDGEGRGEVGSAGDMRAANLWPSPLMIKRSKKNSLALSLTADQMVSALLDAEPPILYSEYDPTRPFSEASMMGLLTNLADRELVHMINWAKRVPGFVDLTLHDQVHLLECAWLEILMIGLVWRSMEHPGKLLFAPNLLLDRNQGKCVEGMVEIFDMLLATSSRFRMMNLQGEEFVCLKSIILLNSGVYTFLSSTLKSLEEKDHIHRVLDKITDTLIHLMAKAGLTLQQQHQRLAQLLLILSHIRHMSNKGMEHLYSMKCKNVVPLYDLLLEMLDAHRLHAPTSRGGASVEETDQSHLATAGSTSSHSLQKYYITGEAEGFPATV

Another assay has as its target T2, Steryl-sulfatase (Homo sapiens, UniProt P08842).
T2 sequence (P08842 whole entry): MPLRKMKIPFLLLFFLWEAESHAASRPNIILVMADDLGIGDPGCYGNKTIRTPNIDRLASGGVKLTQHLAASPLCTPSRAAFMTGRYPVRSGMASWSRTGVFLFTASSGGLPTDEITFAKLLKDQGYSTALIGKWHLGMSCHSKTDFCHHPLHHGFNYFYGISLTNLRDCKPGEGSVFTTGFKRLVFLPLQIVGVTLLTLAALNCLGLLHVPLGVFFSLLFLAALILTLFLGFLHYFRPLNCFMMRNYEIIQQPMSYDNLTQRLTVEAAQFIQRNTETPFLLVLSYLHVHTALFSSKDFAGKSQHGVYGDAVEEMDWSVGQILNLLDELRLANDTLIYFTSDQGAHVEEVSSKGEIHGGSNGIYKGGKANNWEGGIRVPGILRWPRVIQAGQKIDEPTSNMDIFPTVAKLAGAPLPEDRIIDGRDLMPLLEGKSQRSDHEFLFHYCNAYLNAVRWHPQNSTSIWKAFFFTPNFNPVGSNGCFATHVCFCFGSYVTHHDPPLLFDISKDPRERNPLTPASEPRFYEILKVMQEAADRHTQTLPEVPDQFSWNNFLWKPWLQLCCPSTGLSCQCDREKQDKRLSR
Nature of the assay: Inhibition of steroid sulfatase. Put shortly: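 Purified recombinant human STS; fluorimetric assay with 4-methylumbelliferone sulfate as substrate. IC50 by nonlinear regression; mean of triplicate determinations.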

Assay [6] deals with T1, Estrogen receptor (Homo sapiens). Nature of the assay: Affinity of sulfamate compound for human estrogen receptor alpha. The gist of the method: (§2)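 Fluorescence polarization competition with purified human ER; ER-α final 13 nM or ER-β final 10 nM, fluorescein-estradiol tracer 1 nM final. Compounds from DMSO or ethanol stocks, 0.5% (v/v) final solvent; room temperature 2–2.5 h; triplicate wells. Four-parameter logistic fit; ED50 = concentration giving polarization midway between +tracer/+ER and +tracer/−ER controls. Tested up to solubility limit.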

Assay [7] concerns the target Estrogen receptor beta (Homo sapiens) (UniProt Q92731). As to the kind of experiment: Affinity of sulfamate compound for human estrogen receptor beta. Put shortly:
as §2

Some results are limits rather than exact numbers.

Sequence of Estrogen receptor beta (Homo sapiens) (Q92731 whole entry): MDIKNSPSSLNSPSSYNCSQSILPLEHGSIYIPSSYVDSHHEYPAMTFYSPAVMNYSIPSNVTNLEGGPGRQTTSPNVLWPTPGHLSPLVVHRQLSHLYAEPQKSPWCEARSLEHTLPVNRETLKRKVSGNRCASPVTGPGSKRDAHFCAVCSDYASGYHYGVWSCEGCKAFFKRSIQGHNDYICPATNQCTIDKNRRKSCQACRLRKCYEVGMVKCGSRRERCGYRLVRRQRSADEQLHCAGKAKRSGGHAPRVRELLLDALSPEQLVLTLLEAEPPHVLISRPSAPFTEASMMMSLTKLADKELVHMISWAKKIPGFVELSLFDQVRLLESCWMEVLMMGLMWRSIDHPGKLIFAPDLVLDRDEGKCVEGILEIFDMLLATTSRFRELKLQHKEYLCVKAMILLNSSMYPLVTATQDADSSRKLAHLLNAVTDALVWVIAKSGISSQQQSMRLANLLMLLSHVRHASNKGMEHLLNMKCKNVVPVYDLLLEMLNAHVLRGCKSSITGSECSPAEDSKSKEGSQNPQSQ

In turn, `C[C@]12CC[C@@H]3c4ccc(O)cc4CC[C@H]3[C@@H]1CC[C@@H]2O` [ESTRADIOL] had a Stimulation with MCF7 [1] of 400%. In assay [2], this molecule yielded an ED50 of 0.011 µM.

As for `NS(=O)(=O)Oc1ccc2oc(C3CCCCCCCCCCC3)cc(=O)c2c1`, the values for the Stimulation in the assay with MCF7 [1], in the assay on MCF7 [3] and in the assay with MCF7 [4] were 48%, 118% and 72%, respectively. Besides, the ED50 in assay [5] is greater than 10 µM; in assay [2] it was greater than 30 µM.

Take `CCCCCCCCCc1cc(=O)c2cc(O)ccc2o1`: the ED50 in assay [5] and in assay [2] was greater than 100 µM each time.

For the molecule `CCCCCCCCC(C)(C)c1cc(=O)c2cc(O)ccc2o1`, the ED50 in assay [5] and in assay [2] was greater than 100 µM in each case.

On to `NS(=O)(=O)Oc1ccc2c(c1)C(=O)CC(C13CC4CC(CC(C4)C1)C3)O2` (stereo unspecified), for which the figures for the Stimulation with MCF7 [1], in the assay with MCF7 [3] and in the assay with MCF7 [4] were 79%, 130% and 90%, respectively. The ED50 in assay [5] stood at 13 µM; in assay [2] it was 14 µM.

A word on the IC50: it is the concentration that inhibits the measured activity by half. Low values mean greater potency in that assay, high ones weaker potency in that assay. With `NS(=O)(=O)Oc1ccc2oc(C34CC5CC(CC(C5)C3)C4)cc(=O)c2c1`, the Stimulation with MCF7 [1] was 71%; in the assay with MCF7 [3] it was 116%; with MCF7 [4], 88%. At Steryl-sulfatase, this molecule showed an IC50 of 0.0056 µM. For the same molecule, the ED50 in assay [5] and in assay [2] was greater than 30 µM throughout.

For the molecule `NS(=O)(=O)Oc1ccc2sc(C34CC5CC(CC(C5)C3)C4)cc(=O)c2c1`, the Stimulation in the assay with MCF7 [1] is reported as 78%; in the assay on MCF7 [3] it was 120%; with MCF7 [4] it was 99%. The ED50 is 4.8 µM in assay [5] and 18 µM in assay [2].

With `NS(=O)(=O)Oc1ccc2oc(CCc3ccccc3)cc(=O)c2c1`, the ED50 in assay [6] and in assay [7] was greater than 100 µM each time. Moreover, the Stimulation in the assay with MCF7 [1] is listed as 16%; in the assay on MCF7 [3], 45%; in the assay on MCF7 [4], 33%.

With `C[C@]12CC[C@@H]3c4ccc(OS(N)(=O)=O)cc4CCC3[C@@H]1CCC2=O` (single isomer, unassigned) [EMATE], the ED50 in assay [6] came out at 2.6 µM; in assay [7] it was 3.7 µM. Moreover, the values for the Stimulation with MCF7 [1], with MCF7 [3] and in the assay on MCF7 [4] were 97%, 123% and 112%, respectively.

Regarding `CCCCCC12CCC(CC1)C(c1cc(=O)c3cc(O)ccc3o1)C2` (stereo unspecified), the ED50 in assay [5] and in assay [2] was greater than 100 µM in each case.

For `CC(C)(C)c1cc(=O)c2cc(O)ccc2o1`, the ED50 came to 64 µM in assay [5] and 69 µM in assay [2].

As to `O=c1cc(C23CC4CC(CC(C4)C2)C3)sc2ccc(O)cc12`, the ED50 was 0.21 µM in assay [5] and 0.48 µM in assay [2].

For `O=C1CC(C23CC4CC(CC(C4)C2)C3)Oc2ccc(O)cc21` (stereo unspecified), the figures for the ED50 in assay [5] and in assay [2] were 0.1 µM and 0.035 µM, respectively.

Take `CC1(C)C(c2cc(=O)c3cc(O)ccc3o2)C1(C)C`: the values for the ED50 in assay [5] and in assay [2] were 0.9 µM and 2.6 µM, respectively.

On to `O=c1cc(C23CC4CC(CC(C4)C2)C3)oc2ccc(O)cc12`, for which the ED50 in assay [5] worked out at 1.5 µM; in assay [2], 1.4 µM.

As for `CC(C)(C)c1cc(=O)c2cc(OS(N)(=O)=O)ccc2o1`, the figures for the Stimulation in the assay on MCF7 [1], with MCF7 [3] and in the assay on MCF7 [4] were 12%, 100% and 45%, respectively. The ED50 in assay [5] and in assay [2] was greater than 100 µM throughout.

Take `CCCCCCCCCc1cc(=O)c2cc(OS(N)(=O)=O)ccc2o1`: the Stimulation in the assay with MCF7 [1], in the assay with MCF7 [3] and in the assay with MCF7 [4] was 0% each time. Besides, the ED50 in assay [5] is greater than 50 µM; in assay [2], greater than 100 µM.

In the case of `CCCCCCCCC(C)(C)c1cc(=O)c2cc(OS(N)(=O)=O)ccc2o1`, the Stimulation in the assay with MCF7 [1], with MCF7 [3] and in the assay with MCF7 [4] was 0% throughout. The ED50 was greater than 30 µM in assay [5] and greater than 100 µM in assay [2].

Take `CC1(C)C(c2cc(=O)c3cc(OS(N)(=O)=O)ccc3o2)C1(C)C`: the values for the Stimulation with MCF7 [1], with MCF7 [3] and in the assay with MCF7 [4] were 52%, 120% and 85%, respectively. Moreover, the ED50 in assay [5] was 30 µM; in assay [2] it was 47 µM.

Regarding `O=c1cc(C2CCCCCCCCCCC2)oc2ccc(O)cc12`, the values for the ED50 in assay [5] and in assay [2] were 0.8 µM and 1.5 µM, respectively.
